Laboratory results as given in ChEMBL document CHEMBL1667769, “Sodium [2'-[(cyclopropanecarbonyl-ethyl-amino)-methyl]-4'-(6-ethoxy-pyridin-3-yl)-6-methoxy-biphenyl-3-yl]-acetate (AM432): a potent, selective prostaglandin D2 receptor antagonist” (Bioorg Med Chem Lett, 2011).

What was measured:
[1] = molecular target: T1, Prostaglandin D2 receptor 2 (Homo sapiens, UniProt Q9Y5Y4); test: Displacement of [3H]PGD2 from human CRTh2 receptor expressed in 293 cells by liquid scintillation counting in presence of 0.2 % HSA; type: cell-based, HEK293
T1 sequence (Q9Y5Y4 whole entry): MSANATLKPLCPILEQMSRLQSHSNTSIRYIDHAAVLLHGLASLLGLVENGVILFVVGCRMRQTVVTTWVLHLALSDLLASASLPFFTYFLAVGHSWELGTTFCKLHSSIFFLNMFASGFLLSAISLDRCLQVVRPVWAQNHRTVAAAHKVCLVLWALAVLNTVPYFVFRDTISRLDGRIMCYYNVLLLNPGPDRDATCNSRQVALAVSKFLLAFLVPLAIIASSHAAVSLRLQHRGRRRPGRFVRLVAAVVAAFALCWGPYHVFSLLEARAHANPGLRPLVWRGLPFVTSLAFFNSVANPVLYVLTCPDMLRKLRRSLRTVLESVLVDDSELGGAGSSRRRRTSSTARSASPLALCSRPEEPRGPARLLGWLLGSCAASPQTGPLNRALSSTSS
Outline: (§1)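 Membranes from 293 cells stably expressing human DP₂ incubated with [³H]-PGD₂ and increasing compound concentrations. Membranes harvested and washed; bound [³H]-PGD₂ counted. IC₅₀ taken as concentration giving 50% inhibition of binding. Run without and with 0.2% human serum albumin. Values averaged from three experiments (five for the lead).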

[2] = molecular target: T1, Prostaglandin D2 receptor 2; test: Displacement of [3H]PGD2 from human CRTh2 receptor expressed in 293 cells by liquid scintillation counting; type: cell-based, HEK293; outline: as §1

For `CCN(Cc1cc(C(=O)O)ccc1-c1cc(CC(=O)O)ccc1OC)C(=O)OCc1ccccc1`, the IC50 [1] was 0.254 µM and the IC50 [2] was 0.008 µM.
`CCN(Cc1cc(S(C)(=O)=O)ccc1-c1cc(CC(=O)O)ccc1OC)C(=O)OCc1ccccc1` showed an IC50 [1] of 0.007 µM and an IC50 [2] of 0.005 µM.
Compound `CCN(Cc1cc(-c2ccc(F)cn2)ccc1-c1cc(CC(=O)O)ccc1OC)C(=O)C1CC1` has an IC50 [1] of 0.06 µM and an IC50 [2] of 0.009 µM.
With `CCN(Cc1cc(-c2cnc3ccccc3c2)ccc1-c1cc(CC(=O)O)ccc1OC)C(=O)C1CC1` the IC50 [1] was 0.052 µM and the IC50 [2] was 0.007 µM.
`CCN(Cc1cc(NS(=O)(=O)c2ccc(Cl)cc2)ccc1-c1cc(CC(=O)O)ccc1OC)C(=O)OCc1ccccc1` was tested, and the IC50 [1] was 0.09 µM and the IC50 [2] was 0.003 µM.
`CCN(Cc1cc(-c2cnn(C)c2)ccc1-c1cc(CC(=O)O)ccc1OC)C(=O)C1CC1` showed an IC50 [1] of 0.037 µM and an IC50 [2] of 0.027 µM.
